Experimental data as given in ChEMBL document CHEMBL4004831, “Naphthalene diimide-polyamine hybrids as antiproliferative agents: Focus on the architecture of the polyamine chains” (Eur J Med Chem, 2017).
In brackets after ≈: the same amount, converted by molar mass. Activity calls are given as the source filed them. The rule behind the calls is not given here.

Columns and labels:
HOP-92 = experiment: Growth inhibition of human HOP92 cells incubated for 48 hrs by sulforhodamine B assay; format: functional; conditions: HOP-92, 48 h
NCI-H322M = experiment: Growth inhibition of human NCI-H322M cells incubated for 48 hrs by sulforhodamine B assay; format: functional
NCI/ADR-RES = experiment: Growth inhibition of human NCI-ADR-RES cells incubated for 48 hrs by sulforhodamine B assay; format: functional
RXF 393 = experiment: Growth inhibition of human RXF393 cells incubated for 48 hrs by sulforhodamine B assay; format: functional; conditions: RXF 393, 48 h
HOP-62 = experiment: Growth inhibition of human HOP62 cells incubated for 48 hrs by sulforhodamine B assay; format: functional; conditions: HOP-62, 48 h
HT-29 = experiment: Growth inhibition of human HT-29 cells incubated for 48 hrs by sulforhodamine B assay; format: functional; conditions: HT-29, 48 h
MDA-MB-231 = experiment: Growth inhibition of human MDA-MB-231 cells incubated for 48 hrs by sulforhodamine B assay; format: functional; conditions: MDA-MB-231, 48 h
HCC 2998 = experiment: Growth inhibition of human HCC2998 cells incubated for 48 hrs by sulforhodamine B assay; format: functional; conditions: HCC 2998, 48 h
TK-10 = experiment: Growth inhibition of human TK10 cells incubated for 48 hrs by sulforhodamine B assay; format: functional; conditions: TK-10, 48 h
SW-620 = experiment: Growth inhibition of human SW620 cells incubated for 48 hrs by sulforhodamine B assay; format: functional; conditions: SW-620, 48 h
SR = experiment: Growth inhibition of human SR cells incubated for 48 hrs by sulforhodamine B assay; format: functional
ACHN = experiment: Growth inhibition of human ACHN cells incubated for 48 hrs by sulforhodamine B assay; format: functional
SNB-19 = experiment: Growth inhibition of human SNB19 cells incubated for 48 hrs by sulforhodamine B assay; format: functional; conditions: SNB-19, 48 h
UACC-62 = experiment: Growth inhibition of human UACC62 cells incubated for 48 hrs by sulforhodamine B assay; format: functional; conditions: UACC-62, 48 h
OVCAR-3 = experiment: Growth inhibition of human OVCAR3 cells incubated for 48 hrs by sulforhodamine B assay; format: functional; conditions: OVCAR-3, 48 h
UACC-257 = experiment: Growth inhibition of human UACC257 cells incubated for 48 hrs by sulforhodamine B assay; format: functional; conditions: UACC-257, 48 h
UO-31 = experiment: Growth inhibition of human UO31 cells incubated for 48 hrs by sulforhodamine B assay; format: functional; conditions: UO-31, 48 h
EKVX = experiment: Growth inhibition of human EKVX cells incubated for 48 hrs by sulforhodamine B assay; format: functional
Jurkat [1] = experiment: Induction of apoptosis in human Jurkat T cells at 3.2 uM after 24 hrs by annexin V-phycoerythrin/7-AAD staining based flow cytometry (reference value: 5.8 to 6.6%); format: functional
Jurkat [2] = experiment: Induction of apoptosis in human Jurkat T cells assessed as PARP cleavage at 3.2 uM after 24 hrs by flow cytometry (reference value: 4.8%); format: functional
Jurkat [3] = experiment: Induction of apoptosis in human Jurkat T cells assessed as caspase3 activation at 6.4 uM after 24 hrs by colorimetric assay relative to control; format: functional
In short: (§1)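 Jurkat cells were treated 24 h (0–6.4), and 3×10^6 cells were washed in PBS and lysed 10 min on ice. Cleared lysate was incubated 2 h at 37 °C in the dark with 10 mM DTT buffer and DEVD-pNA substrate. Absorbance at 405 nm was read against a no-substrate blank and expressed as fold over untreated cells. Valinomycin for 1 h was the positive control; three experiments.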

Jurkat [4] = experiment: Induction of apoptosis in human Jurkat T cells at 6.4 uM after 24 hrs by annexin V-phycoerythrin/7-AAD staining based flow cytometry (reference value: 5.8 to 6.6%); format: functional
[5] = biological target: Telomerase reverse transcriptase (Homo sapiens) (UniProt O14746); experiment: Inhibition of telomerase activity in human HeLa cells using 5'AATCCGTCGAGCAGAGTT3' as substrate after 30 mins by Sybr green1 staining based TRAP-PCR method; format: cell-based
Telomerase reverse transcriptase (Homo sapiens), sequence (O14746 whole entry, the tested form may be a part): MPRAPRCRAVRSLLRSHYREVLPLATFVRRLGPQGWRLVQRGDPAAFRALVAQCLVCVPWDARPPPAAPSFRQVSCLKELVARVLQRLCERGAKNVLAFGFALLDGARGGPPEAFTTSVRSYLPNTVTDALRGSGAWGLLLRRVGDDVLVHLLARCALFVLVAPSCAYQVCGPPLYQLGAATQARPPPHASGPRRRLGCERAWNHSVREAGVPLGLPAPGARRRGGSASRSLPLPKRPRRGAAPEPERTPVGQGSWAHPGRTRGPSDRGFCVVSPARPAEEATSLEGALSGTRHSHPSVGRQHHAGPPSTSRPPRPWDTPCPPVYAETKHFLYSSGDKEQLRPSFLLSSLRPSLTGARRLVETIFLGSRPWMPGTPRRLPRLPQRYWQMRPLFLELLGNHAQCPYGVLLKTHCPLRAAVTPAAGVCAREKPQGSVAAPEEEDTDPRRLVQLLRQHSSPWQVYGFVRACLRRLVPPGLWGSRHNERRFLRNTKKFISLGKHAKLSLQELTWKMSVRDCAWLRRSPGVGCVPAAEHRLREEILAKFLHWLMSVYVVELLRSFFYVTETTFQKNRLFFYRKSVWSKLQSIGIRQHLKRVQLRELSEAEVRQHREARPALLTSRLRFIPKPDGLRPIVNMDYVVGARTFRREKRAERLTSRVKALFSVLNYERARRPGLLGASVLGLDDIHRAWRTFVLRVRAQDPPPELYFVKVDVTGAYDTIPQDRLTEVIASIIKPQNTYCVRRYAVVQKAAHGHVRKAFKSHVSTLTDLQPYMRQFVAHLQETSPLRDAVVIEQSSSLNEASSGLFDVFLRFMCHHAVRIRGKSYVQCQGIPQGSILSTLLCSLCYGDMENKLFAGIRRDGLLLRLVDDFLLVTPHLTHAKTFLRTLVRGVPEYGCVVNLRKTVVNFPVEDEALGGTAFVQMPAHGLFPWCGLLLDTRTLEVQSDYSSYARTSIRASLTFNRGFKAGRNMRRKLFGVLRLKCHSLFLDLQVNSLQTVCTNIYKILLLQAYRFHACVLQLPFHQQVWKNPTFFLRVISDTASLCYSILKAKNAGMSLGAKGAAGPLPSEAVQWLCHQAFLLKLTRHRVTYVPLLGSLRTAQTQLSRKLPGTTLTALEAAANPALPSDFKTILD

Thermus aquaticus = experiment: Inhibition of Thermus aquaticus DNA polymerase-mediated amplification of fragment of pBR322 by PCR
In short: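 PCR amplification of a pBR322 fragment by Taq polymerase with increasing compound (0.25–40) for 25 cycles: 94 °C, 58 °C and 72 °C, 30 s each. Products were run on 2% agarose in 0.5X TBE (4.2 V/cm, 1.5 h) and stained with ethidium bromide. IC50 is the concentration halving activity; MIC is the lowest concentration that suppresses activity.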

Jurkat [6] = experiment: Induction of apoptosis in human Jurkat T cells assessed as caspase3 activation at 1.6 uM after 24 hrs by colorimetric assay relative to control; format: functional; in short: as §1
[7] = biological target: T1, DNA topoisomerase 2-alpha (Homo sapiens, UniProt P11388); experiment: Poison activity at human topoisomerase-2alpha assessed as stabilization of DNA-enzyme cleavage complex at 0.5 to 100 uM using supercoiled pBR322 DNA as substrate after 1 hr by ethidium bromide staining based agarose gel electrophoresis
T1 sequence (P11388 whole entry): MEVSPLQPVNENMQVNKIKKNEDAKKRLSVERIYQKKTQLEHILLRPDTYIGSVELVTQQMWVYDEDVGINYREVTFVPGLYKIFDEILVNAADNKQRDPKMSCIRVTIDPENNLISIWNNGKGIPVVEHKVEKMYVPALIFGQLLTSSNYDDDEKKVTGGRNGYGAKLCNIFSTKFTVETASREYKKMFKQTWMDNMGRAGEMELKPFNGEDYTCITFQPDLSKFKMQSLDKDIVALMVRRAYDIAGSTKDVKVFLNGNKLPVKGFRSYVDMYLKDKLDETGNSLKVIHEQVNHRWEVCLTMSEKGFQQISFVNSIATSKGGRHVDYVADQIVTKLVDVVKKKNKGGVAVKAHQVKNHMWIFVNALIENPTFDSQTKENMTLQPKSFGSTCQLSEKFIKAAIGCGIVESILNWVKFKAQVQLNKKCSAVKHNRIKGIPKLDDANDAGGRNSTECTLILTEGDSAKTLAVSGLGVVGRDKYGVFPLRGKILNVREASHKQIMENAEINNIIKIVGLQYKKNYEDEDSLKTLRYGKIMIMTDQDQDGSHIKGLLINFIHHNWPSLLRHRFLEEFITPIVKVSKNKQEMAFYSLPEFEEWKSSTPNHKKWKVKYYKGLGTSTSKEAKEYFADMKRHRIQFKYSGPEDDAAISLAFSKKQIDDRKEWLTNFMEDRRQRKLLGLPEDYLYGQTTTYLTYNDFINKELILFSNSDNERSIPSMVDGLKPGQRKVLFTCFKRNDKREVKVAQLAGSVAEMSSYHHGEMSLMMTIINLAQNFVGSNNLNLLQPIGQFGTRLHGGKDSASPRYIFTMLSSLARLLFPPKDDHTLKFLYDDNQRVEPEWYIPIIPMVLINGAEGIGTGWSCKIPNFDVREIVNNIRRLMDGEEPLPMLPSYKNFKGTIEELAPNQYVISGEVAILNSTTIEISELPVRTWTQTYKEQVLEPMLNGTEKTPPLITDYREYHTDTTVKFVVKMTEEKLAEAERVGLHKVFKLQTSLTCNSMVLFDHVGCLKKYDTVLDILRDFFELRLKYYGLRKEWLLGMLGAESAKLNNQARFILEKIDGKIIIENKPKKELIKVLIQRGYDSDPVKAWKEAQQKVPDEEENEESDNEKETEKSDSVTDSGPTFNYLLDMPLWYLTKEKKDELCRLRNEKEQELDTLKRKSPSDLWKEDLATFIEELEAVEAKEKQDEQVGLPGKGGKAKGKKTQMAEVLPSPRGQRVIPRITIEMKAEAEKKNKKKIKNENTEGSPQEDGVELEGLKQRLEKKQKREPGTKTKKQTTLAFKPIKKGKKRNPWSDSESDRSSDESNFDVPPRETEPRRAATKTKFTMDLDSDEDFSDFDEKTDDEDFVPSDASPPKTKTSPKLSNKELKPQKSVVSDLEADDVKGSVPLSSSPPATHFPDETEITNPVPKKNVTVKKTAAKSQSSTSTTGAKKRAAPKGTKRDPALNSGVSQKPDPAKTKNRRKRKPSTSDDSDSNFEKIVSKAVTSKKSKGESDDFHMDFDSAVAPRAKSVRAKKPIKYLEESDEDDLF
In short: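 Cleavage-complex test: supercoiled pBR322 was exposed to compound (0.5–100) with 5 U human topoisomerase IIα for 1 h at 37 °C. Products were run on 1% agarose in TAE with 0.1% SDS (4.9 V/cm, 90 min) and stained with ethidium bromide, with nicked and linearized pBR322 as markers.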

[8] = biological target: T1, DNA topoisomerase 2-alpha; experiment: Inhibition of human topoisomerase-2alpha-mediated relaxation of supercoiled pBR322 DNA after 1 hr by ethidium bromide staining based agarose gel electrophoresis
In short: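 Supercoiled pBR322 was incubated with compound (0.5–100) and 1 U human topoisomerase IIα in enzyme buffer for 1 h at 37 °C. Reactions were stopped with Tris/EDTA/NaCl loading buffer (pH 8.0) and run on 1% agarose in TAE with 0.1% SDS (4.9 V/cm, 90 min), then stained with ethidium bromide. IC50 is the concentration reducing relaxation activity by 50%.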

Jurkat [9] = experiment: Cell cycle arrest in human Jurkat T cells assessed as accumulation at G0/G1 phase at 3.2 uM after 24 hrs by propidium iodide staining based flow cytometry (reference value: 62.7 to 68.6%); format: functional
Jurkat [10] = experiment: Cell cycle arrest in human Jurkat T cells assessed as accumulation at G2/M phase at 3.2 uM after 24 hrs by propidium iodide staining based flow cytometry (reference value: 17.1 to 20.8%); format: functional
Escherichia coli [11] = experiment: Binding affinity to Escherichia coli supercoiled pBR322 DNA assessed as DNA intercalation up to 100 uM by agarose gel electrophoresis
In short: (§2)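 Supercoiled pBR322 mixed with ligand (0–100 µM) in 10 mM Tris, 50 mM KCl with no enzyme, then run on agarose gel. Shift in electrophoretic mobility was read as intercalation/binding.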

Escherichia coli [12] = experiment: Binding affinity to Escherichia coli supercoiled pBR322 DNA up to 100 uM by agarose gel electrophoresis; in short: as §2

Row | SMILES | GI50 (NCI-H322M) [nM] | GI50 (HT-29) [nM] | GI50 (MDA-MB-231) [nM] | GI50 (HCC 2998) [nM] | GI50 (SW-620) [nM] | GI50 (ACHN) [nM] | GI50 (OVCAR-3) [nM] | MIC (Thermus aquaticus) [µM] | IC50 [8] [nM] | GI50 (HOP-92) [nM] | GI50 (NCI/ADR-RES) [nM] | GI50 (RXF 393) [nM] | GI50 (HOP-62) [nM] | GI50 (TK-10) [nM] | GI50 (SR) [nM] | GI50 (SNB-19) [nM] | GI50 (UACC-62) [nM] | GI50 (UACC-257) [nM] | GI50 (UO-31) [nM] | GI50 (EKVX) [nM] | also measured
1 | COc1ccccc1CNCCCN1C(=O)c2ccc3c4c(ccc(c24)C1=O)C(=O)N(CCCNCCNCCCN)C3=O | – | 2070 | 2090 | 2250 | 1740 | 4450 | 2160 | – | – | 6700 | 23100 | 1650 | 2460 | 6650 | 898 | 2180 | 1680 | 2530 | 10800 | 4170 | –
2 | COc1ccccc1CNCCCN1C(=O)c2ccc3c4c(ccc(c24)C1=O)C(=O)N(CCCNCCCCNCCCN)C3=O | 1210 | 309 | 435 | 296 | 262 | 747 | 262 | 0.25 (≈ 0.157 µg/mL) | 2200 | 687 | 2040 | 324 | 664 | 422 | 325 | 579 | 364 | 176 | 2680 | 1400 | –
3 | CNCCCNCCCN1C(=O)c2ccc3c4c(ccc(c24)C1=O)C(=O)N(CCCNCc1ccccc1OC)C3=O | 2220 | 381 | 2900 | 1930 | 365 | 500 | 1370 | – | – | 2130 | 12100 | 1890 | 1240 | 2580 | 270 | 1680 | 1520 | 1350 | 5880 | – | –
4 | COc1ccccc1CNCCCN1C(=O)c2ccc3c4c(ccc(c24)C1=O)C(=O)N(CCCOCCCCOCCCN)C3=O | 1900 | 402 | 1220 | 635 | 357 | 1110 | 593 | 1 (≈ 0.631 µg/mL) | 5500 | 2080 | 1470 | 771 | 2660 | 1970 | 346 | 1530 | 742 | 283 | 1550 | 1180 | –
5 | COc1ccccc1CNCCCN1C(=O)c2ccc3c4c(ccc(c24)C1=O)C(=O)N(CCCCNCCCN)C3=O | 2140 | 998 | 2680 | 810 | 641 | 3720 | 338 | 0.5 (≈ 0.286 µg/mL) | 7000 | 2040 | 5990 | 886 | 2980 | 2620 | 38 | 1320 | 1100 | 916 | 3520 | 2060 | inhibition [5]: inactive; Activity (Escherichia coli [12]): Active

The next lines start with results.

Row | GI50 (NCI-H322M) [nM] | GI50 (HT-29) [nM] | GI50 (MDA-MB-231) [nM] | GI50 (HCC 2998) [nM] | GI50 (SW-620) [nM] | GI50 (ACHN) [nM] | GI50 (OVCAR-3) [nM] | MIC (Thermus aquaticus) [µM] | IC50 [8] [nM] | SMILES | GI50 (HOP-92) [nM] | GI50 (NCI/ADR-RES) [nM] | GI50 (RXF 393) [nM] | GI50 (HOP-62) [nM] | GI50 (TK-10) [nM] | GI50 (SR) [nM] | GI50 (SNB-19) [nM] | GI50 (UACC-62) [nM] | GI50 (UACC-257) [nM] | GI50 (UO-31) [nM] | GI50 (EKVX) [nM] | also measured
6 | 1660 | 1310 | 1590 | 1860 | 442 | 1660 | 301 | – | – | COc1ccccc1CNCCCN1C(=O)c2ccc3c4c(ccc(c24)C1=O)C(=O)N(CCCN)C3=O | 2100 | 2900 | 377 | 1240 | 1640 | 167 | 1510 | 369 | 424 | 1500 | – | –
7 | – | 188 | 204 | 149 | 155 | 535 | 293 | 0.5 (≈ 0.286 µg/mL) | 8100 | COc1ccccc1CNCCCN1C(=O)c2ccc3c4c(ccc(c24)C1=O)C(=O)N(CCCNCCCCN)C3=O | 273 | 366 | 582 | 290 | – | 76 | 292 | 175 | 163 | 1860 | 866 | Activity (Jurkat [1]): 17.9%; Activity (Jurkat [2]): 16.6%; fold change (FC) (Jurkat [3]): 5.6; Activity (Jurkat [4]): 22.2%; inhibition [5]: inactive; fold change (FC) (Jurkat [6]): 2.6; Activity [7]: inactive; Activity (Jurkat [9]): 59.7%; Activity (Jurkat [10]): 20.8%; Activity (Escherichia coli [11]): Active
8 | 2210 | 3360 | 4630 | 3120 | 2160 | 2860 | 2930 | – | – | CNCCCNCCCCNCCCN1C(=O)c2ccc3c4c(ccc(c24)C1=O)C(=O)N(CCCNCc1ccccc1OC)C3=O | 2210 | 7090 | 3820 | 2330 | 4080 | 4420 | 3790 | 711 | 1250 | 4310 | – | –
9 | 1070 | 160 | 1420 | 352 | 109 | 529 | 332 | 0.25 (≈ 0.139 µg/mL) | 1500 | COc1ccccc1CNCCCN1C(=O)c2ccc3c4c(ccc(c24)C1=O)C(=O)N(CCCNCCCN)C3=O | 1120 | 1160 | 246 | 466 | 1610 | 28 | 702 | 655 | 625 | 745 | 1020 | Activity (Jurkat [2]): 7.2%; Activity (Jurkat [4]): 14.5%; inhibition [5]: inactive; Activity (Jurkat [9]): 56.1%; Activity (Jurkat [10]): 27.8%; Activity (Escherichia coli [11]): Active
